The term IC50 denotes the point on the concentration scale where inhibition reaches its midpoint.

Molecules are shown by their SMILES. Activity calls are given as the source filed them. The rule behind the calls is not given here.

Consider ten compounds from ChEMBL document CHEMBL1142623, “Phytotoxic compounds from the new coprophilous fungus guanomyces polythrix” (J Nat Prod, 2000).

Test [1] has as its system Amaranthus hypochondriacus. In words: Phytotoxicity against Amaranthus hypochondriacus assessed as inhibition of radicle elongation. The format is functional, organism-based. Put shortly: (§1)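 Seedling radicle growth assay at 28 °C. Pure compounds tested at 1, 10 and 100 µg mL-1, with 2,4-D as positive control. Results analysed by ANOVA (p < 0.05). IC50 calculated by Probit analysis from percent radicle growth inhibition.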

A further test relates to Echinochloa crus-galli. The experiment in a line: Phytotoxicity against Echinochloa crusgalli assessed as inhibition of radicle elongation. The test is classed as functional, organism-based. Put shortly:
as §1

Test [2] has as its target Calmodulin (Bos taurus) (UniProt P62157). The experiment in a line: Binding affinity to bovine brain calmodulin at 0.033 ug/mL after 1.5 hrs by electrophoretic mobility assay in presence of calcium chloride. Put shortly: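 Bovine brain calmodulin (2 µg samples) pretreated with isolates at 0.033 µg/mL plus 1 mM CaCl2 for 1.5 h at 30 °C. Mobility then compared against untreated calmodulin on 15% polyacrylamide SDS-PAGE. A parallel condition used EGTA in place of Ca2+.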

Test [3] has the same target. In words: Binding affinity to bovine brain calmodulin at 0.033 ug/mL after 1.5 hrs by electrophoretic mobility assay in presence of EGTA. The essentials: (§2)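 Commercial spinach or bovine brain calmodulin, 2-µg samples, pretreated with compound for 1.5 h at 30 °C in presence of 1 mM CaCl2 or EGTA, then run on 15% polyacrylamide SDS-PAGE gels. Binding judged by shift in electrophoretic mobility relative to untreated calmodulin under the same condition (Ca2+ vs EGTA).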

In test [4] the target is Calmodulin (Spinacia oleracea) (UniProt P04353). In words: Binding affinity to spinach calmodulin at 0.033 ug/mL after 1.5 hrs by electrophoretic mobility assay in presence of calcium chloride. The essentials:
as §2

The target is the same in test [5]. The experiment in a line: Binding affinity to spinach calmodulin at 0.033 ug/mL after 1.5 hrs by electrophoretic mobility assay presence of EGTA. Put shortly: as §2

`COc1cc(OC)c2c(O)c3c(cc2c1)O[C@@H](C)[C@H](C)C3=O`: the results for the IC50 (in test [1]; with Echinochloa crus-galli) were 100 µM and 120 µM, respectively. The outcome (at Calmodulin (Bos taurus) [2]; in test [4]; in test [5]) was Active. Besides, the outcome at Calmodulin (Bos taurus) [3] was inactive.
Take `CC1=C2C(=CO[C@H](C)[C@H]2C)C(O)=C(C(=O)O)C1=O` [CITRININ]: the concentration for half-maximal inhibition (IC50) in test [1] was 55 µM; with Echinochloa crus-galli it was 63 µM. Besides, the result (at Calmodulin (Bos taurus) [2]; in test [4]; in test [5]) was Active. The result at Calmodulin (Bos taurus) [3] was inactive.
As to `COc1cc(OC)c2c(O)c3c(=O)cc(C)oc3cc2c1` [RUBROFUSARIN B], the 50% inhibitory concentration (IC50) is 13 µM in test [1] and 87 µM with Echinochloa crus-galli. The result (on Calmodulin (Bos taurus) [2]; in test [4]; in test [5]) was Active. Besides, at Calmodulin (Bos taurus) [3], the outcome was inactive.
In the case of `COc1cc(OC)c2c(O)c3c(=O)c(C)c(C)oc3cc2c1`, the IC50 amounted to 80 µM in test [1] and 170 µM in the test on Echinochloa crus-galli. For the same compound, the outcome (on Calmodulin (Bos taurus) [2]; in test [4]; in test [5]) was Active. Besides, on Calmodulin (Bos taurus) [3], the result was inactive.
Turning to `O=C(O)COc1ccc(Cl)cc1Cl` [2,4-DICHLOROPHENOXYACETIC ACID], the results for the IC50 (in test [1]; with Echinochloa crus-galli) were 180 µM and 880 µM, respectively.
In the case of `COc1cc(OC)c2c(O)c3c(cc2c1)O[C@@H](C)CC3=O`, the values for the IC50 (in test [1]; in the test with Echinochloa crus-galli) were 23 µM and 87 µM, respectively. The result (on Calmodulin (Bos taurus) [2]; in test [4]; in test [5]) was Active. Moreover, the outcome at Calmodulin (Bos taurus) [3] was inactive.
For the compound `COc1cc(OC)c2c(O)c3c(c(OC)c2c1)O[C@@H](C)CC3=O`, the IC50 came out at 13 µM in test [1] and 40 µM in the test with Echinochloa crus-galli. The result (at Calmodulin (Bos taurus) [2]; in test [4]; in test [5]) was Active. In addition, the result on Calmodulin (Bos taurus) [3] was inactive.
For `COC(=O)c1ccc(O)cc1` [METHYLPARABEN], the 50% inhibitory concentration (IC50) in test [1] amounted to 23 µM; with Echinochloa crus-galli, 630 µM. The result (at Calmodulin (Bos taurus) [2]; in test [4]; in test [5]) was Active. For the same compound, the outcome at Calmodulin (Bos taurus) [3] was inactive.
`COc1cc(OC)c2c(O)c3c(c(OC)c2c1)O[C@@H](C)[C@H](C)C3=O`: the IC50 in test [1] is 65 µM; in the test on Echinochloa crus-galli it was 61 µM. The outcome (at Calmodulin (Bos taurus) [3]; in test [4]; in test [5]) was Active.
With `Cc1cc(O)c2c(c1)C(=O)c1cc(O)cc(O)c1C2=O` [EMODIN], the concentration for half-maximal inhibition (IC50) in test [1] was determined as 130 µM; in the test with Echinochloa crus-galli, 20 µM. The outcome (at Calmodulin (Bos taurus) [2]; in test [4]; in test [5]) was Active. At Calmodulin (Bos taurus) [3], the result was inactive.
